*1 amine or outer side, *2 acyl side, *3 side chain or, on linkers, in order; H or OH if unused. Where a SMILES comes first, the peptide text is derived from it. [ ]: non-standard residue; d: D form. The star is where a group is joined. NH(1S-phenylpropyl) = CC[C@H](N*)c1ccccc1; NH(1R-phenylethyl) = C[C@@H](N*)c1ccccc1; NH(1S-phenylethyl) = C[C@H](N*)c1ccccc1; X8 = O=C(N(CC(F)(F)F)N[*:1])[*:2]; Hyp = O=C(O)[C@@H]1C[C@@H](O)CN1; NHPiperonyl = c1cc2c(cc1CN*)OCO2; X12 = CCCN(N*)C(=O)NN(C)c1ccccc1; X5 = CC(C)CCN(N[*:1])C(=O)[*:2]; azaNva = CCCN(N[*:1])C(=O)[*:2]; AzaAla = CN(N[*:1])C(=O)[*:2]; X10 = CCCN(N*)C(=O)CCc1ccccc1; X3 = C[C@H](N*)c1cccc2ccccc12; X9 = CCCCCN(N[*:1])C(=O)[*:2]; NMe(benzyl) = CN(Cc1ccccc1)*; X6 = CCCN(N*)C(=S)NCc1ccccc1; X7 = CCCN(N*)C(=O)OCc1ccccc1; X1 = c1ccc2c(c1)CC[C@@H]2N*; X4 = C[C@H](N*)c1ccc(Br)cc1; X14 = C[C@H](N*)c1nnn[nH]1; X11 = C[C@H](N*)C1CCCCC1; X13 = c1ccc2c(c1)CCN2*; NHBn = c1ccc(CN*)cc1; X2 = CCCN(N*)C(N)=O; Bn = c1ccc(C*)cc1
Biological target: T1, NS3 (Hepatitis C virus, UniProt A3EZJ3)
Test: Inhibitory concentration against Hepatitis C virus NS3 serine protease
Design: species or system Hepacivirus hominis
In short: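 HCV NS3 serine protease IC50 from the group's in-house protease assay, run as previously described. Each reported value is the mean of at least four determinations.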

T1 sequence (A3EZJ3 whole entry): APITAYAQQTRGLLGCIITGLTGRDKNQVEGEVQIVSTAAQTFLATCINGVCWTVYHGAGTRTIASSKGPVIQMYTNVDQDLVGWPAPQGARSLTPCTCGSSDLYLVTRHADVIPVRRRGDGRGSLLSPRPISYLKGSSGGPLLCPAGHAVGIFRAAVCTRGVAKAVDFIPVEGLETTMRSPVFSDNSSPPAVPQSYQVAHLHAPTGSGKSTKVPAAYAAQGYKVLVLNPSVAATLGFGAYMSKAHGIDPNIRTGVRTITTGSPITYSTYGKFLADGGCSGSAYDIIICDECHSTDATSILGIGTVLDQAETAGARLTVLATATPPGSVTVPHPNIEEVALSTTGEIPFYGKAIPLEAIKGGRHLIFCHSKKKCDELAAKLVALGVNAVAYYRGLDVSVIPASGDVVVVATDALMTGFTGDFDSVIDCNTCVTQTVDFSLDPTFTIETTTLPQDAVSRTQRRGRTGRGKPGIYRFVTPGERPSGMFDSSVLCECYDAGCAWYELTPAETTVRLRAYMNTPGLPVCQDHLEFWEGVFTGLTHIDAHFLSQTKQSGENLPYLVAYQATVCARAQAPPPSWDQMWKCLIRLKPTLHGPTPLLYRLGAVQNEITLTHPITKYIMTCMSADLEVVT

Q: For Ac-DDIVPC-OH, which IC50 is on record?
A: 43000 nM

Biological target: T1, NS3
Test: Inhibitory concentration against Hepatitis C virus serine protease
Design: species or system Hepacivirus hominis

Q: `CCCCCN(NC(=O)[C@@H]1C[C@@H](OCc2ccccc2)CN1C(=O)[C@@H](NC(=O)[C@@H](NC(=O)[C@@H](CCC(=O)O)NC(=O)[C@H](CC(=O)O)NC(C)=O)[C@@H](C)CC)C(C)C)C(=O)N[C@@H](C)c1ccccc1` (Ac-D[dE]IV[Hyp](Bn)[X9]-{NH(1S-phenylethyl)}) was tested. Which IC50 did it give?
A: 490 nM

Q: `CCCN(NC(=O)[C@@H]1C[C@@H](OCc2ccccc2)CN1C(=O)[C@@H](NC(=O)[C@@H](NC(=O)[C@@H](CCC(=O)O)NC(=O)[C@H](CC(=O)O)NC(C)=O)[C@@H](C)CC)C(C)C)C(=O)N[C@@H](C)c1nnn[nH]1` (Ac-D[dE]IV[Hyp](Bn)[azaNva]-X14) was tested. Which IC50 did it give?
A: 860 nM

Q: For `CCC[C@@H](NC(=O)[C@@H]1C[C@@H](OCc2ccccc2)CN1C(=O)[C@@H](NC(=O)[C@@H](NC(=O)[C@@H](CCC(=O)O)NC(=O)[C@H](CC(=O)O)NC(C)=O)[C@@H](C)CC)C(C)C)C(=O)O`, which IC50 is on record?
A: 34000 nM

Q: Which IC50 does the source give for `CCCN(NC(=O)[C@@H]1C[C@@H](OCc2ccccc2)CN1C(=O)[C@@H](NC(=O)[C@@H](NC(=O)[C@@H](CCC(=O)O)NC(=O)[C@H](CC(=O)O)NC(C)=O)[C@@H](C)CC)C(C)C)C(=O)NCc1ccccc1` (Ac-D[dE]IV[Hyp](Bn)[azaNva]-NHBn) here?
A: 590 nM

Q: `CCCN(NC(=O)[C@@H]1C[C@@H](OCc2ccccc2)CN1C(=O)[C@@H](NC(=O)[C@@H](NC(=O)[C@@H](CCC(=O)O)NC(=O)[C@H](CC(=O)O)NC(C)=O)[C@@H](C)CC)C(C)C)C(N)=O` (Ac-D[dE]IV[Hyp](Bn)-X2) was tested. Which IC50 did it give?
A: 17500 nM

Q: `CCCN(NC(=O)[C@@H]1C[C@@H](OCc2ccccc2)CN1C(=O)[C@@H](NC(=O)[C@@H](NC(=O)[C@@H](CCC(=O)O)NC(=O)[C@H](CC(=O)O)NC(C)=O)[C@@H](C)CC)C(C)C)C(=O)N[C@@H](CC)c1ccccc1` (Ac-D[dE]IV[Hyp](Bn)[azaNva]-{NH(1S-phenylpropyl)}) was tested. Which IC50 did it give?
A: 440 nM

Q: `CCCN(NC(=O)[C@@H]1C[C@@H](OCc2ccccc2)CN1C(=O)[C@@H](NC(=O)[C@@H](NC(=O)[C@@H](CCC(=O)O)NC(=O)[C@H](CC(=O)O)NC(C)=O)[C@@H](C)CC)C(C)C)C(=O)CCc1ccccc1` (Ac-D[dE]IV[Hyp](Bn)-X10) was tested. Which IC50 did it give?
A: 710 nM

Q: How did the IC50 turn out when `CC[C@H](C)[C@H](NC(=O)[C@@H](CCC(=O)O)NC(=O)[C@H](CC(=O)O)NC(C)=O)C(=O)N[C@H](C(=O)N1C[C@H](OCc2ccccc2)C[C@H]1C(=O)NN(CCC(C)C)C(=O)N[C@@H](C)c1ccccc1)C(C)C` (Ac-D[dE]IV[Hyp](Bn)[X5]-{NH(1S-phenylethyl)}) was run?
A: 5700 nM

Q: `CCCCN(NC(=O)[C@@H]1C[C@@H](OCc2ccccc2)CN1C(=O)[C@@H](NC(=O)[C@@H](NC(=O)[C@@H](CCC(=O)O)NC(=O)[C@H](CC(=O)O)NC(C)=O)[C@@H](C)CC)C(C)C)C(=O)N[C@@H](C)c1ccccc1` was tested. Which IC50 did it give?
A: 99 nM

Q: `CCC[C@H](NC(=O)[C@@H]1C[C@@H](OCc2ccccc2)CN1C(=O)[C@@H](NC(=O)[C@@H](NC(=O)[C@@H](CCC(=O)O)NC(=O)[C@H](CC(=O)O)NC(C)=O)[C@@H](C)CC)C(C)C)C(N)=O` was tested. Which IC50 did it give?
A: 26000 nM

Q: How did the IC50 turn out when `CCCN(NC(=O)[C@@H]1C[C@@H](OCc2ccccc2)CN1C(=O)[C@@H](NC(=O)[C@@H](NC(=O)[C@@H](CCC(=O)O)NC(=O)[C@H](CC(=O)O)NC(C)=O)[C@@H](C)CC)C(C)C)C(=O)N[C@H]1CCc2ccccc21` (Ac-D[dE]IV[Hyp](Bn)[azaNva]-X1) was run?
A: 100 nM

Q: How did the IC50 turn out when `CCCN(NC(=O)[C@@H]1C[C@@H](OCc2ccccc2)CN1C(=O)[C@@H](NC(=O)[C@@H](NC(=O)[C@@H](CCC(=O)O)NC(=O)[C@H](CC(=O)O)NC(C)=O)[C@@H](C)CC)C(C)C)C(=O)NN(C)c1ccccc1` (Ac-D[dE]IV[Hyp](Bn)-X12) was run?
A: 480 nM

Q: Which IC50 does the source give for `CC[C@H](C)[C@H](NC(=O)[C@@H](CCC(=O)O)NC(=O)[C@H](CC(=O)O)NC(C)=O)C(=O)N[C@H](C(=O)N1C[C@H](OCc2ccccc2)C[C@H]1C(=O)NN(C)C(=O)N[C@@H](C)c1ccccc1)C(C)C` (Ac-D[dE]IV[Hyp](Bn)[AzaAla]-{NH(1S-phenylethyl)}) here?
A: 430 nM

Q: How did the IC50 turn out when `CC[C@H](C)[C@H](NC(=O)[C@@H](CCC(=O)O)NC(=O)[C@H](CC(=O)O)NC(C)=O)C(=O)N[C@H](C(=O)N1C[C@H](OCc2ccccc2)C[C@H]1C(=O)NN(CC)C(=O)N[C@@H](C)c1ccccc1)C(C)C` was run?
A: 85 nM

Q: Which IC50 does the source give for `CCC(CC)N(NC(=O)[C@@H]1C[C@@H](OCc2ccccc2)CN1C(=O)[C@@H](NC(=O)[C@@H](NC(=O)[C@@H](CCC(=O)O)NC(=O)[C@H](CC(=O)O)NC(C)=O)[C@@H](C)CC)C(C)C)C(=O)N[C@@H](C)c1ccccc1` here?
A: 4100 nM

Q: How did the IC50 turn out when `CCCN(NC(=O)[C@@H]1C[C@@H](OCc2ccccc2)CN1C(=O)[C@@H](NC(=O)[C@@H](NC(=O)[C@@H](CCC(=O)O)NC(=O)[C@H](CC(=O)O)NC(C)=O)[C@@H](C)CC)C(C)C)C(=O)N[C@@H](C)C1CCCCC1` (Ac-D[dE]IV[Hyp](Bn)[azaNva]-X11) was run?
A: 420 nM

Q: Which IC50 does the source give for `CCC[C@H](NC(=O)[C@@H]1C[C@@H](OCc2ccccc2)CN1C(=O)[C@@H](NC(=O)[C@@H](NC(=O)[C@@H](CCC(=O)O)NC(=O)[C@H](CC(=O)O)NC(C)=O)[C@@H](C)CC)C(C)C)C(=O)O` here?
A: 600 nM

Q: How did the IC50 turn out when `CCCN(NC(=O)[C@@H]1C[C@@H](OCc2ccccc2)CN1C(=O)[C@@H](NC(=O)[C@@H](NC(=O)[C@@H](CCC(=O)O)NC(=O)[C@H](CC(=O)O)NC(C)=O)[C@@H](C)CC)C(C)C)C(=O)OCc1ccccc1` (Ac-D[dE]IV[Hyp](Bn)-X7) was run?
A: 800 nM

Q: How did the IC50 turn out when `CC[C@H](C)[C@H](NC(=O)[C@@H](CCC(=O)O)NC(=O)[C@H](CC(=O)O)NC(C)=O)C(=O)N[C@H](C(=O)N1C[C@H](OCc2ccccc2)C[C@H]1C(=O)NN(CC(F)(F)F)C(=O)N[C@@H](C)c1ccccc1)C(C)C` (Ac-D[dE]IV[Hyp](Bn)[X8]-{NH(1S-phenylethyl)}) was run?
A: 340 nM

Q: For `CCCN(NC(=O)[C@@H]1C[C@@H](OCc2ccccc2)CN1C(=O)[C@@H](NC(=O)[C@@H](NC(=O)[C@@H](CCC(=O)O)NC(=O)[C@H](CC(=O)O)NC(C)=O)[C@@H](C)CC)C(C)C)C(=O)N1CCc2ccccc21` (Ac-D[dE]IV[Hyp](Bn)[azaNva]-X13), which IC50 is on record?
A: 4400 nM

Q: `CCCN(NC(=O)[C@@H]1C[C@@H](OCc2ccccc2)CN1C(=O)[C@@H](NC(=O)[C@@H](NC(=O)[C@@H](CCC(=O)O)NC(=O)[C@H](CC(=O)O)NC(C)=O)[C@@H](C)CC)C(C)C)C(=O)N(C)Cc1ccccc1` (Ac-D[dE]IV[Hyp](Bn)[azaNva]-{NMe(benzyl)}) was tested. Which IC50 did it give?
A: 8400 nM

Q: With `CCCN(NC(=O)[C@@H]1C[C@@H](OCc2ccccc2)CN1C(=O)[C@@H](NC(=O)[C@@H](NC(=O)[C@@H](CCC(=O)O)NC(=O)[C@H](CC(=O)O)NC(C)=O)[C@@H](C)CC)C(C)C)C(=O)NCc1ccc2c(c1)OCO2` (Ac-D[dE]IV[Hyp](Bn)[azaNva]-NHPiperonyl) as the compound, how does the IC50 read?
A: 500 nM

Q: How did the IC50 turn out when `CC[C@H](C)[C@H](NC(=O)[C@@H](CCC(=O)O)NC(=O)[C@H](CC(=O)O)NC(C)=O)C(=O)N[C@H](C(=O)N1C[C@H](OCc2ccccc2)C[C@H]1C(=O)NN(CC(C)C)C(=O)N[C@@H](C)c1ccccc1)C(C)C` was run?
A: 2400 nM

Q: For `CCCN(NC(=O)[C@@H]1C[C@@H](OCc2ccccc2)CN1C(=O)[C@@H](NC(=O)[C@@H](NC(=O)[C@@H](CCC(=O)O)NC(=O)[C@H](CC(=O)O)NC(C)=O)[C@@H](C)CC)C(C)C)C(=O)N[C@H](C)c1ccccc1` (Ac-D[dE]IV[Hyp](Bn)[azaNva]-{NH(1R-phenylethyl)}), which IC50 is on record?
A: 4300 nM

Q: With `CCCN(NC(=O)[C@@H]1C[C@@H](OCc2ccccc2)CN1C(=O)[C@@H](NC(=O)[C@@H](NC(=O)[C@@H](CCC(=O)O)NC(=O)[C@H](CC(=O)O)NC(C)=O)[C@@H](C)CC)C(C)C)C(=S)NCc1ccccc1` (Ac-D[dE]IV[Hyp](Bn)-X6) as the compound, how does the IC50 read?
A: 4200 nM

Q: `CCCN(NC(=O)[C@@H]1C[C@@H](OCc2ccccc2)CN1C(=O)[C@@H](NC(=O)[C@@H](NC(=O)[C@@H](CCC(=O)O)NC(=O)[C@H](CC(=O)O)NC(C)=O)[C@@H](C)CC)C(C)C)C(=O)N[C@@H](C)c1ccc(Br)cc1` (Ac-D[dE]IV[Hyp](Bn)[azaNva]-X4) was tested. Which IC50 did it give?
A: 72 nM

Q: How did the IC50 turn out when `CCCN(NC(=O)[C@@H]1C[C@@H](OCc2ccccc2)CN1C(=O)[C@@H](NC(=O)[C@@H](NC(=O)[C@@H](CCC(=O)O)NC(=O)[C@H](CC(=O)O)NC(C)=O)[C@@H](C)CC)C(C)C)C(=O)N[C@@H](C)c1cccc2ccccc12` (Ac-D[dE]IV[Hyp](Bn)[azaNva]-X3) was run?
A: 490 nM

Source: ChEMBL document CHEMBL1148367, “Novel azapeptide inhibitors of hepatitis C virus serine protease” (J Med Chem, 2004)
